This note sets out measurements from ChEMBL document CHEMBL4257575, “Discovery of Novel Flavonoid Dimers To Reverse Multidrug Resistance Protein 1 (MRP1, ABCC1) Mediated Drug Resistance in Cancers Using a High Throughput Platform with "Click Chemistry"” (J Med Chem, 2018).

The target of this series is Multidrug resistance-associated protein 1 (Homo sapiens, UniProt P33527). Nature of the series: Inhibition of MRP1 in human 2008/MRP1 cells assessed as potentiation of doxorubicin-induced cytotoxicity by measuring cell survival at 2 uM after 5 days by MTS assay relative to control. It counts as cell-based. The settings on record: 120 h. Summed up: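 2008/MRP1 cells (retroviral human MRP1 transfectant; RPMI 1640, 10% FBS) at 4,000 per well, with 100 nM doxorubicin plus crude, unpurified click products in DMSO: 2 µM in the primary screen, 1 µM in the secondary. Incubated 5 days at 37 °C. MTS/PMS added for 2 h at 37 °C, absorbance read at 490 nm. % survival is relative to wells without DOX or product. Run in triplicate, at least three experiments.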
For orientation: Tetrazolium dyes change colour on reduction, which living cells bring about.

Sequence of Multidrug resistance-associated protein 1 (P33527 whole entry): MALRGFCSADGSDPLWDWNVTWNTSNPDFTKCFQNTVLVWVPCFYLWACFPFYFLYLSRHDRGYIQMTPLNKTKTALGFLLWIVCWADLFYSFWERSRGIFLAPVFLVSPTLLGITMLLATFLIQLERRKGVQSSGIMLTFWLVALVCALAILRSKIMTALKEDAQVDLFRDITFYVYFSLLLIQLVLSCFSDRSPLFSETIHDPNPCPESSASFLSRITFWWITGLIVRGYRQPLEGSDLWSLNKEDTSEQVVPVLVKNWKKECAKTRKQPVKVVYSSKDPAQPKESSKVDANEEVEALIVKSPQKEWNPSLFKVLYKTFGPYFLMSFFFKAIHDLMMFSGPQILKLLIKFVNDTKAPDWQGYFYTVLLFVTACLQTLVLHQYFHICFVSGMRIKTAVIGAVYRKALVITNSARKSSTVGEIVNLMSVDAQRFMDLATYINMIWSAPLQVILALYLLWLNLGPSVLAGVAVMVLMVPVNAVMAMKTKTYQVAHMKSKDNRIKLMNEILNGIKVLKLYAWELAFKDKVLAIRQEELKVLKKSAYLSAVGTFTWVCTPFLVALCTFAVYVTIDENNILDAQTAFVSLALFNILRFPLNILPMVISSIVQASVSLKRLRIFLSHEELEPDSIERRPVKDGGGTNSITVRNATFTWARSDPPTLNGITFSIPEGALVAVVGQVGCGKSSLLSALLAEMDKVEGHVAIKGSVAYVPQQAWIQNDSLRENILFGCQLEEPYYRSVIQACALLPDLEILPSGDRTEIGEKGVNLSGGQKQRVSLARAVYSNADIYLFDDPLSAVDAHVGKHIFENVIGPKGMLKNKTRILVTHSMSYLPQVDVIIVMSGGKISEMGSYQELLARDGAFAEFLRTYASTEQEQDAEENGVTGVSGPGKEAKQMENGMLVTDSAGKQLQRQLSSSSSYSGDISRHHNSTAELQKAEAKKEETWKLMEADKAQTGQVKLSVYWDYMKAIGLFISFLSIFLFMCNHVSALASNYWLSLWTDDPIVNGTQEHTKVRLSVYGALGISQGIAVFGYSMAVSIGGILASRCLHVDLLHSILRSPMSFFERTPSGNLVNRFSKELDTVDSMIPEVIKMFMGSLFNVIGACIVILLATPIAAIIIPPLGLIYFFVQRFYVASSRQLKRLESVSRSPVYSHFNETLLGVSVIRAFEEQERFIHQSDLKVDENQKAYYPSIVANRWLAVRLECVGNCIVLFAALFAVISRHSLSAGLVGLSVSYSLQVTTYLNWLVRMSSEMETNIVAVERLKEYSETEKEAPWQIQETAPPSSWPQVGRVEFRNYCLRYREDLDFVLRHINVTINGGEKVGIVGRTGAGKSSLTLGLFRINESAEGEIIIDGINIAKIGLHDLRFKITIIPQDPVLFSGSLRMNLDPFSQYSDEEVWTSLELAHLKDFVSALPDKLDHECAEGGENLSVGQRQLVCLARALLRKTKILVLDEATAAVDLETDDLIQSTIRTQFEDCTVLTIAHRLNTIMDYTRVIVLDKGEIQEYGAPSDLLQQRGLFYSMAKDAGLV

On to `O=c1cc(-c2ccc(OCCOCCn3cc(CCCOc4ccc(-c5cc(=O)c6cc(F)ccc6o5)cc4)nn3)cc2)oc2ccccc12`, for which the Survival amounted to 93%.

As to `O=c1cc(-c2ccccc2)oc2cc(OCCCCc3cn(CCOCCOc4ccc(-c5oc6ccccc6c(=O)c5OCc5ccccc5)cc4)nn3)ccc12`, the Survival is 79%.

In the case of `O=c1cc(-c2ccc(OCCOCCn3cc(CN(Cc4cn(CCOCCOc5ccc(-c6cc(=O)c7cc(F)ccc7o6)cc5)nn4)Cc4cn(CCOCCOc5ccc(-c6cc(=O)c7cc(F)ccc7o6)cc5)nn4)nn3)cc2)oc2ccc(F)cc12`, the Survival came out at 76%.

With `Cc1ccc2oc(-c3ccc(OCCCCc4cn(CCOc5cccc6c(=O)cc(-c7ccccc7)oc56)nn4)cc3)cc(=O)c2c1`, the Survival came out at 75%.

Regarding `C#CCOCCOc1ccc2c(=O)cc(-c3ccccc3)oc2c1`, the Survival was 98%.

For the compound `COc1cccc(COc2c(-c3ccc(OCCOCCn4cc(CCCCOc5ccc(/C=C/C(=O)c6ccccc6O)cc5)nn4)cc3)oc3ccccc3c2=O)c1`, the Survival came out at 74%.

`[N-]=[N+]=NCCOCCOc1ccc2c(=O)cc(-c3ccccc3)oc2c1`: the Survival turned out to be 91%.

`COc1cccc(COc2c(-c3ccc(OCCOCCn4cc(CN5CCN(Cc6cn(CCOCCOc7ccc(-c8oc9ccccc9c(=O)c8OCc8cccc(OC)c8)cc7)nn6)CC5)nn4)cc3)oc3ccccc3c2=O)c1`: the Survival is reported as 85%.

Consider `CCc1ccc(O)c(C(=O)/C=C/c2ccc(OCCCCc3cn(CCOCCOCCOc4ccc(-c5cc(=O)c6cc(F)ccc6o5)cc4)nn3)cc2)c1`, for which the Survival turned out to be 67%.

As to `CN(CCN(C)Cc1cn(CCOCCOCCOc2ccc(-c3oc4ccccc4c(=O)c3OCc3ccccc3)cc2)nn1)Cc1cn(CCOCCOCCOc2ccc(-c3oc4ccccc4c(=O)c3OCc3ccccc3)cc2)nn1`, the Survival turned out to be 84%.

Take `CN(CCN(C)Cc1cn(CCOc2ccc3occ(-c4ccccc4)c(=O)c3c2)nn1)Cc1cn(CCOc2ccc3c(=O)cc(-c4ccccc4)oc3c2)nn1`: the Survival was 90%.

For `CN(CCN(C)Cc1cn(CCOCCOc2ccc(-c3cc(=O)c4ccccc4o3)cc2)nn1)Cc1cn(CCOCCOc2ccc(-c3cc(=O)c4ccccc4o3)cc2)nn1`, the Survival came out at 87%.

As to `CCc1ccc(O)c(C(=O)/C=C/c2ccc(OCCCCc3cn(CCOCCOCCOc4ccc(-c5cc(=O)c6ccccc6o5)cc4)nn3)cc2)c1`, the Survival stood at 60%.

Turning to `Cc1ccc(C(=O)/C=C/c2ccc(OCCCCc3cn(CCOCCOCCOc4ccc(-c5cc(=O)c6cc(F)ccc6o5)cc4)nn3)cc2)c(O)c1`, the Survival is recorded as 51%.

Consider `C#CCCCCOc1ccc(-c2oc3ccccc3c(=O)c2OCc2cccc(OC)c2)cc1`, for which the Survival was determined as 71%.

`C#CCCCOc1ccc(-c2cc(=O)c3cc(F)ccc3o2)cc1`: the Survival is listed as 81%.

In the case of `[N-]=[N+]=NCCOCCOc1cccc(-c2oc3ccccc3c(=O)c2OCc2ccccc2)c1`, the Survival worked out at 86%.

`COc1cccc(COc2c(-c3ccc(OCCOCCn4cc(CNc5ccccc5)nn4)cc3)oc3ccccc3c2=O)c1`: the Survival is given as 89%.

On to `O=c1cc(-c2ccc(OCCCc3cn(CCOCCOc4ccc(-c5cc(=O)c6cc(F)ccc6o5)cc4)nn3)cc2)oc2ccc(F)cc12`, for which the Survival is listed as 74%.

Regarding `O=c1[nH]c(-c2ccc(OCCCc3cn(CCOCCOCCOc4ccc5c(=O)cc(-c6ccccc6)oc5c4)nn3)cc2)nc2ccccc12`, the Survival is listed as 60%.

As for `C#CCN1CCN(CC#C)CC1`, the Survival was determined as 81%.

Turning to `Cc1ccc2oc(-c3ccc(OCCOCCOCCn4cc(CCCCOc5ccc(C=O)cc5)nn4)cc3)cc(=O)c2c1`, the Survival came out at 72%.

In the case of `Cc1ccc2oc(-c3ccc(OCCOCCOCCn4cc(CCCCOc5ccc(/C=C/C(=O)c6ccccc6O)cc5)nn4)cc3)cc(=O)c2c1`, the Survival was 61%.

Consider `COc1cccc(COc2c(-c3ccc(OCCOCCn4cc(CCCOc5ccc6c(=O)cc(-c7ccccc7)oc6c5)nn4)cc3)oc3ccccc3c2=O)c1`, for which the Survival came out at 78%.

For `O=c1cc(-c2ccccc2)oc2c(OCCn3cc(CNc4ccccc4)nn3)cccc12`, the Survival is 85%.

For `Cc1ccc(C(=O)/C=C/c2ccc(OCCCCc3cn(CCOCCOCCOc4ccc(-c5oc6ccccc6c(=O)c5OCc5ccccc5)cc4)nn3)cc2)c(O)c1`, the Survival came to 71%.

With `C#CCCCOc1ccc(-c2cc(=O)c3ccc(F)cc3o2)cc1`, the Survival worked out at 79%.

Consider `Cc1ccc(O)c(C(=O)/C=C/c2ccc(OCCCCc3cn(CCOCCOCCOc4ccc(-c5oc6ccccc6c(=O)c5OCc5ccccc5)cc4)nn3)cc2)c1`, for which the Survival came to 76%.

For the compound `O=c1c(OCc2ccccc2)c(-c2cccc(OCCOCCn3cc(CNc4ccccc4)nn3)c2)oc2ccccc12`, the Survival came to 92%.

With `COCOc1cc(OCc2ccccc2)c2c(=O)cc(-c3ccc(OCCCc4cn(CCOCCOc5cccc(-c6oc7ccccc7c(=O)c6OCc6ccccc6)c5)nn4)cc3)oc2c1`, the Survival is reported as 74%.

For the compound `COc1cccc(COc2c(-c3ccc(OCCOCCn4cc(CN(Cc5ccccc5)Cc5cn(CCOCCOc6ccc(-c7oc8ccccc8c(=O)c7OCc7cccc(OC)c7)cc6)nn5)nn4)cc3)oc3ccccc3c2=O)c1`, the Survival stood at 80%.

`Cc1ccc(O)c(C(=O)/C=C/c2ccc(OCCCCc3cn(CCOCCOCCOc4ccc(-c5cc(=O)c6cc(C)ccc6o5)cc4)nn3)cc2)c1`: the Survival came to 67%.

Turning to `O=c1cc(-c2ccccc2)oc2cc(OCCN(Cc3ccccc3)Cc3cn(CCOCCOCCOc4ccc(-c5oc6ccccc6c(=O)c5OCc5ccccc5)cc4)nn3)ccc12`, the Survival was 65%.

With `O=c1c(OCc2ccccc2)c(-c2ccc(OCCOCCOCCn3cc(-c4ccc(-c5cn(CCOCCOCCOc6ccc(-c7oc8ccccc8c(=O)c7OCc7ccccc7)cc6)nn5)cc4)nn3)cc2)oc2ccccc12`, the Survival was 86%.

`O=c1cc(-c2ccc(OCCCc3cn(CCOCCOc4cccc(-c5oc6ccccc6c(=O)c5OCc5ccccc5)c4)nn3)cc2)oc2ccccc12`: the Survival is 54%.

Take `O=c1cc(-c2ccccc2)oc2cc(OCCCc3cn(CCOCCOCCOc4ccc5c(=O)cc(-c6ccccc6)oc5c4)nn3)ccc12`: the Survival was determined as 57%.

Regarding `O=c1cc(-c2ccc(OCCOCCOCCn3cc(-c4ccc(-c5cn(CCOCCOCCOc6ccc(-c7cc(=O)c8cc(F)ccc8o7)cc6)nn5)cc4)nn3)cc2)oc2ccc(F)cc12`, the Survival is reported as 83%.

Consider `O=c1cc(-c2ccccc2)oc2cc(OCCOCCn3cc(CNc4ccccc4)nn3)ccc12`, for which the Survival was 88%.

With `Cc1ccc2oc(-c3ccc(OCCCCc4cn(CCOCCOCCOc5ccc(-c6oc7ccccc7c(=O)c6OCc6ccccc6)cc5)nn4)cc3)cc(=O)c2c1`, the Survival was found to be 59%.

With `O=c1cc(-c2ccccc2)oc2cc(OCCCc3cn(CCOCCOc4cccc(-c5oc6ccccc6c(=O)c5OCc5ccccc5)c4)nn3)ccc12`, the Survival was 65%.

Consider `COCOc1cc(OCc2ccccc2)c2c(=O)cc(-c3ccc(OCCCc4cn(CCOCCOc5ccc6c(=O)cc(-c7ccccc7)oc6c5)nn4)cc3)oc2c1`, for which the Survival worked out at 54%.

`COc1cccc(COc2c(-c3ccc(OCCOCCn4cc(CCCOc5ccc(-c6cc(=O)c7ccc(F)cc7o6)cc5)nn4)cc3)oc3ccccc3c2=O)c1`: the Survival was 61%.

For `O=c1cc(-c2ccc(OCCOCCOCCn3cc(CCCCOc4ccc5c(=O)cc(-c6ccccc6)oc5c4)nn3)cc2)oc2ccccc12`, the Survival is 57%.

Turning to `O=c1[nH]c(-c2ccc(OCCCc3cn(CCOCCOc4ccc(-c5cc(=O)c6ccccc6o5)cc4)nn3)cc2)nc2ccccc12`, the Survival is 58%.

For the compound `O=C(/C=C/c1ccc(OCCCCc2cn(CCOCCOCCOc3ccc(-c4oc5ccccc5c(=O)c4OCc4ccccc4)cc3)nn2)cc1)c1ccc(F)cc1O`, the Survival worked out at 68%.

Consider `O=c1[nH]c(-c2ccc(OCCCc3cn(CCOCCOCCOc4ccc(-c5oc6ccccc6c(=O)c5OCc5ccccc5)cc4)nn3)cc2)nc2ccccc12`, for which the Survival is reported as 68%.

With `O=c1cc(-c2ccc(OCCCc3cn(CCOCCOCCOc4ccc5c(=O)cc(-c6ccccc6)oc5c4)nn3)cc2)oc2cc(F)ccc12`, the Survival is 52%.

Turning to `O=c1[nH]c(-c2ccc(OCCCc3cn(CCOc4cccc5c(=O)cc(-c6ccccc6)oc45)nn3)cc2)nc2ccccc12`, the Survival was determined as 67%.

For the compound `CCc1ccc(O)c(C(=O)/C=C/c2ccc(OCCCCc3cn(CCOCCOc4cccc(-c5oc6ccccc6c(=O)c5OCc5ccccc5)c4)nn3)cc2)c1`, the Survival stood at 85%.

`O=c1c(OCc2ccccc2)c(-c2ccc(OCCOCCOCCn3cc(CN4CCN(Cc5cn(CCOCCOCCOc6ccc(-c7oc8ccccc8c(=O)c7OCc7ccccc7)cc6)nn5)CC4)nn3)cc2)oc2ccccc12`: the Survival is 96%.

Turning to `O=c1cc(-c2ccccc2)oc2cc(OCCOCCOCCn3cc(CN(Cc4cn(CCOCCOCCOc5ccc6c(=O)cc(-c7ccccc7)oc6c5)nn4)Cc4cn(CCOCCOCCOc5ccc6c(=O)cc(-c7ccccc7)oc6c5)nn4)nn3)ccc12`, the Survival is listed as 77%.

As to `O=c1c(OCc2ccccc2)c(-c2cccc(OCCOCCn3cc(-c4cccc(-c5cn(CCOCCOc6cccc(-c7oc8ccccc8c(=O)c7OCc7ccccc7)c6)nn5)c4)nn3)c2)oc2ccccc12`, the Survival is 89%.

Take `O=c1cc(-c2ccc(OCCOCCOCCn3cc(CN(Cc4cn(CCOCCOCCOc5ccc(-c6cc(=O)c7ccccc7o6)cc5)nn4)Cc4cn(CCOCCOCCOc5ccc(-c6cc(=O)c7ccccc7o6)cc5)nn4)nn3)cc2)oc2ccccc12`: the Survival was 77%.

Consider `O=Cc1ccc(OCCCCc2cn(CCOCCOc3ccc4c(=O)cc(-c5ccccc5)oc4c3)nn2)cc1`, for which the Survival turned out to be 82%.

As for `O=C1c2ccccc2C(=O)N1CCc1cn(CCOCCOc2ccc(-c3oc4ccccc4c(=O)c3OCc3ccccc3)cc2)nn1`, the Survival is reported as 57%.

Turning to `O=c1cc(-c2ccc(OCCOCCOCCn3cc(CN4CCN(Cc5cn(CCOCCOCCOc6ccc(-c7cc(=O)c8cc(F)ccc8o7)cc6)nn5)CC4)nn3)cc2)oc2ccc(F)cc12`, the Survival is reported as 85%.
